Assay results from ChEMBL document CHEMBL4765243, “Discovery of Novel Bromophenol-Thiosemicarbazone Hybrids as Potent Selective Inhibitors of Poly(ADP-ribose) Polymerase-1 (PARP-1) for Use in Cancer” (J Med Chem, 2019).

How the values were obtained:
SK-OV-3 [1] = test: Antiproliferative activity against human SK-OV-3 cells assessed as cell growth inhibition at 20 uM incubated for 48 hrs by MTT assay relative to control; type: functional
Bel-7402 [2] = test: Antiproliferative activity against human Bel-7402 cells assessed as cell growth inhibition at 20 uM incubated for 48 hrs by MTT assay relative to control; type: functional
HepG2 [3] = test: Antiproliferative activity against human HepG2 cells assessed as cell growth inhibition at 20 uM incubated for 48 hrs by MTT assay relative to control; type: functional
Caco-2 [4] = test: Antiproliferative activity against human Caco-2 cells assessed as cell growth inhibition at 20 uM incubated for 48 hrs by MTT assay relative to control; type: functional
[5] = Cytotoxicity against human HL7702 cells assessed as cell growth inhibition at 20 uM incubated for 48 hrs by MTT assay relative to control; type: cell-based; details: HL7702 (L02) cells
[6] = target: T1, Poly [ADP-ribose] polymerase 1 (Homo sapiens, UniProt P09874); details: dose 100.0 nM, time 30.0 min
T1 sequence (P09874 whole entry): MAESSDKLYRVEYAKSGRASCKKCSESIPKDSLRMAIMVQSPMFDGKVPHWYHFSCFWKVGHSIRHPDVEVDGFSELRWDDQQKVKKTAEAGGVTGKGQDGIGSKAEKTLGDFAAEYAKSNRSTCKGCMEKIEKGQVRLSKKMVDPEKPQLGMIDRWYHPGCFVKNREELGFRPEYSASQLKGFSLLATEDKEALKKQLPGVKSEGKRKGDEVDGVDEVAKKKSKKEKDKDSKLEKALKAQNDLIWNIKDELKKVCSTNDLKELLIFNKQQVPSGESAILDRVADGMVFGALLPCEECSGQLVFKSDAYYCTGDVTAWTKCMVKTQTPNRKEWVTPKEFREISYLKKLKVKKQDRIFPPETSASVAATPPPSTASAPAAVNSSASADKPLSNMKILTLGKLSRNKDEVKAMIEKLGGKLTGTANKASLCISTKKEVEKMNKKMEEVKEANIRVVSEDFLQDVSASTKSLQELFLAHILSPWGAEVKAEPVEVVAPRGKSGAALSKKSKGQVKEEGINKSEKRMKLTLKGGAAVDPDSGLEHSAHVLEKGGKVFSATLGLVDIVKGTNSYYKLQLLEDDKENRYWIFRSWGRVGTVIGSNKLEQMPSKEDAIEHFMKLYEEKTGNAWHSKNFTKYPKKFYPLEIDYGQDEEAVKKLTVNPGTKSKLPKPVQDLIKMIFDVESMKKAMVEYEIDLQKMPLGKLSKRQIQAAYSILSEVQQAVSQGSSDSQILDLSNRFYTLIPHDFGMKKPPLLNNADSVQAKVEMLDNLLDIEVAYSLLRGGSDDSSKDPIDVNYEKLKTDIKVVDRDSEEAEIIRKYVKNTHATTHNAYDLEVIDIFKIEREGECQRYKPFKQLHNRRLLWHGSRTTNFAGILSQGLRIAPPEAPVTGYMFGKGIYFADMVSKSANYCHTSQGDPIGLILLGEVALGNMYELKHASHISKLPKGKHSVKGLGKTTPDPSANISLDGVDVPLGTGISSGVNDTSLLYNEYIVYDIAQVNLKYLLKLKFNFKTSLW

SK-OV-3 [7] = test: Antiproliferative activity against human SK-OV-3 cells assessed as cell growth inhibition incubated for 48 hrs by MTT assay; type: functional, cell-based; details: SK-OV-3, 48 h
Procedure, shortened: (§1)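 Cells seeded in 96-well plates and exposed to compounds for 48 h; viability read by MTT. Each experiment repeated three times. SK-OV-3 grown in McCOY's 5A, Bel-7402 and HL-7702 in RPMI-1640, HepG2 in DMEM, Caco-2 in MEM.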

Bel-7402 [8] = test: Antiproliferative activity against human Bel-7402 cells assessed as cell growth inhibition incubated for 48 hrs by MTT assay; type: functional, cell-based; details: Bel-7402, 48 h; procedure, shortened: as §1
HepG2 [9] = test: Antiproliferative activity against human HepG2 cells assessed as cell growth inhibition incubated for 48 hrs by MTT assay; type: functional, cell-based; details: HepG2, 48 h; procedure, shortened: as §1
Caco-2 [10] = test: Antiproliferative activity against human Caco-2 cells assessed as cell growth inhibition incubated for 48 hrs by MTT assay; type: functional, cell-based; details: Caco-2, 48 h; procedure, shortened: as §1
L02 = test: Cytotoxicity against human HL7702 cells assessed as cell growth inhibition incubated for 48 hrs by MTT assay; type: cell-based; details: L02, 48 h; procedure, shortened: as §1
[11] = target: T1, Poly [ADP-ribose] polymerase 1; test: Inhibition of human recombinant GST-tagged PARP-1 expressed in Escherichia coli assessed as reduction in NAD+-dependent ADP ribosylation incubated for 30 mins in presence and NAD by resazurin dye based fluorescence analysis
[12] = target: Poly [ADP-ribose] polymerase 2 (Homo sapiens, UniProt Q9UGN5); test: Inhibition of human recombinant N-terminal GST-tagged PARP-2 expressed in Baculovirus infected Sf9 cells assessed as reduction in NAD+-dependent ADP ribosylation using histone mixture (H2A and H2B) as substrate in presence of activated DNA incubated for 30 mins by chemiluminescence assay
Poly [ADP-ribose] polymerase 2, sequence (Q9UGN5 whole entry): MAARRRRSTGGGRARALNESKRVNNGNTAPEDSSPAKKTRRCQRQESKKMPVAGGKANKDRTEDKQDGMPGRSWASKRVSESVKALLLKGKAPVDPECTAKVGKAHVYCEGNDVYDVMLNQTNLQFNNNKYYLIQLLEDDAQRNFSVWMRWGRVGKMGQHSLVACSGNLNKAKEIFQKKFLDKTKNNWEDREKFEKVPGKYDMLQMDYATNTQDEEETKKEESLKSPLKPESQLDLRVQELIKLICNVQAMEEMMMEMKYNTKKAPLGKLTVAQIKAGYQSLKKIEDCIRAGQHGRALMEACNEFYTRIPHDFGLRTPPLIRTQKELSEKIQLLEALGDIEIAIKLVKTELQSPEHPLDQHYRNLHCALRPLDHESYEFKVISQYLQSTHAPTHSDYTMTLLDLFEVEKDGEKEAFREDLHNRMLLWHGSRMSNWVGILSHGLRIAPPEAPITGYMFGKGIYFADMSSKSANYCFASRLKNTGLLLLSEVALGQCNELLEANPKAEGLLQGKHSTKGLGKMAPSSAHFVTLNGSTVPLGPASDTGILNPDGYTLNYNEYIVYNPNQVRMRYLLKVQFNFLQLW

[13] = Selectivity index, ratio of IC50 for inhibition of human recombinant N-terminal GST-tagged PARP-2 to IC50 for inhibition of human recombinant GST-tagged PARP-1

SMILES	inhibition [6] [%]	IC50 (SK-OV-3 [7]) [µM]	IC50 (Bel-7402 [8]) [µM]	IC50 (HepG2 [9]) [µM]	IC50 (Caco-2 [10]) [µM]	IC50 [11] [µM]	IC50 [12] [µM]	Ratio IC50 [13]	inhibition at 20 µM (SK-OV-3 [1]) [%]	inhibition at 20 µM (Bel-7402 [2]) [%]	inhibition at 20 µM (HepG2 [3]) [%]	inhibition at 20 µM (Caco-2 [4]) [%]	inhibition at 48 h, 20 µM [5] [%]	IC50 (L02) [µM]
Oc1cc(/C=N/NC(=S)Nc2ccccc2)cc(Br)c1O	28	14	13.1	9.29	22.7				76.2	63.5	67.9	72	86.4	13.4
Oc1ccc(/C=N/NC(=S)Nc2ccccc2)cc1O	40.7								< 0	38.8	< 0	78.2	76.4	
COc1cc(Br)c(/C=N/NC(=S)Nc2ccccc2)cc1OC	37								41.3	19.3	67	25.7	78.7	
COc1cc(/C=N/NC(=S)Nc2ccccc2)c(Br)c(Br)c1O	12.5								65.5	39.5	57.1	34.9	27.8	
COc1cc(/C=N/NC(=S)Nc2ccccc2)cc(Br)c1O	35.5								56	25.3	62	62.9	40.7	
COc1cc(/C=N/NC(=S)Nc2ccc(Oc3ccccc3)cc2)c(Br)c(Br)c1OC	23.7								15	< 0	< 0	< 0	< 0	
NC(=S)N/N=C/c1cc(O)c(O)c(Br)c1Br	37.1	19.2	19.6	16	16.4				60.7	69.3	65.8	53.6	82.9	13.5
Oc1cc(/C=N/NC(=S)Nc2ccccc2)c(Br)c(Br)c1O	45.9	5.12	12.3	7.08	9.34				54.6	73.1	72.9	76.4	94.5	5.65
COc1cc(/C=N/NC(=S)Nc2cccc(C(F)(F)F)c2)c(Br)c(Br)c1OC	23								< 0	12.7	43.2	6.4	71.1	
COc1cc(/C=N/NC(=S)Nc2ccccc2)ccc1O	20.6								45.3	41	58.4	75.1	9.28	
COc1cc(/C=N/NC(=S)Nc2ccc(Cl)cc2)c(Br)c(Br)c1OC	38.2	15.3	13.9	13.4	10.1				81.2	51.5	62.7	44.8	85.5	3.5
COc1cc(/C=N/NC(=S)Nc2ccc(F)cc2)c(Br)c(Br)c1OC	46.6								66.3	54.6	60.5	24.5	85.1	
COc1cc(/C=N/NC(=S)Nc2ccc(Oc3ccccc3)cc2)cc(Br)c1OC	27.7								32.3	33.8	< 0	76.3	75.9	
COc1ccc(/C=N/NC(=S)Nc2ccccc2)c(Br)c1O	42.9								62.1	36.4	65.6	82.4	46.9	
COc1ccc(/C=N/NC(=S)Nc2ccccc2)cc1O	37.5								41.4	32.2	38	71.4	41.4	
COc1cc(/C=N/NC(=S)Nc2ccccc2)c(Br)c(Br)c1OC	43.8	9.25	30.2	25.7	9.97				90.4	50.3	54.6	14.2	86.4	22.6

Continued, in another order:

inhibition [6] [%]	IC50 (SK-OV-3 [7]) [µM]	IC50 (Bel-7402 [8]) [µM]	IC50 (HepG2 [9]) [µM]	IC50 (Caco-2 [10]) [µM]	IC50 [11] [µM]	IC50 [12] [µM]	Ratio IC50 [13]	SMILES	inhibition at 20 µM (SK-OV-3 [1]) [%]	inhibition at 20 µM (Bel-7402 [2]) [%]	inhibition at 20 µM (HepG2 [3]) [%]	inhibition at 20 µM (Caco-2 [4]) [%]	inhibition at 48 h, 20 µM [5] [%]	IC50 (L02) [µM]
23.2								COc1cc(/C=N/NC(N)=S)cc(Br)c1OC	< 0	17.6	61.1	18.9	2.11	
30.2								NC(=S)N/N=C/c1cc(O)c(O)c(Br)c1	< 0	< 0	< 0	47.9	54.8	
18.2								COc1cc(/C=N/NC(=S)Nc2ccccc2)cc(Br)c1OC	55.5	75.2	40	67.1	72.1	
28.1								COc1ccc(/C=N/NC(N)=S)cc1O						
42.9								COc1cc(/C=N/NC(N)=S)cc(Br)c1O	21.6	32.3	29.6	35.6	< 0	
43.7	13.7	9.87	8.55	13.7				CCOC(=O)c1ccc(NC(=S)N/N=C/c2cc(Br)c(OC)c(OC)c2)cc1	60.4	39.4	59.3	55.5	84	8.8
32.2								CNC(=S)N/N=C/c1cc(OC)c(OC)c(Br)c1Br	18.3	3.9	38.9	< 0	63.4	
32.2								COc1cc(/C=N/NC(=S)Nc2ccc(Cl)cc2)cc(Br)c1OC	41.5	55.7	46.6	55.4	42.9	
44.1								CNC(=S)N/N=C/c1cc(Br)c(OC)c(OC)c1	32.9	29.6	57.2	43.8	44.3	
61					0.254	> 1	> 3.94	COc1cc(/C=N/NC(N)=S)c(Br)c(Br)c1O	28	44.8	50.8	24.9	< 0	
33								COc1cc(/C=N/NC(=S)NCCCN2CCOCC2)cc(Br)c1OC	37.7	39.4	35.2	36.9	24.7	
42.6								COc1cc(Br)c(/C=N/NC(N)=S)cc1OC	20.8	18.3	37.6	8.65	42.5	
38.1								COc1cc(/C=N/NC(=S)Nc2ccc(F)cc2)cc(Br)c1OC	42.4	48.2	32.3	49.1	68.6	
28								COc1cc(/C=N/NC(N)=S)ccc1O						
34.8								COc1ccc(/C=N/NC(N)=S)c(Br)c1O	9.92	21.4	38.5	9.01	31.8	
38.3								COc1cc(/C=N/NC(=S)Nc2cccc(C(F)(F)F)c2)cc(Br)c1OC	63.3	26	36.4	21	58.6	
